From ChEMBL document CHEMBL1208778, “Synthesis and anti-cancer activity of chalcone linked imidazolones” (2010)
Activity calls are given as the source filed them. The calls are words filed in the database; no cut-off is given here.

How the values were obtained:
[1] = test system: MCF7; assay: Cell cycle arrest in human MCF7 cells assessed as accumulation at G1 phase at 30 uM after 24 hrs by FACS analysis; format: functional
Procedure, shortened: (§1)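 MCF-7 cells were treated at 30 µM for 24 h alongside a DMSO control. Fractions in G0, G1, S and G2/M phases were measured by FACS, and values are means of three experiments.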

[2] = test system: MCF7; assay: Cell cycle arrest in human MCF7 cells assessed as accumulation at S phase at 10 uM after 24 hrs by FACS analysis; format: functional
Procedure, shortened: (§2)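 MCF-7 breast carcinoma cells were exposed to 10 µM test compound for 24 h, with DMSO as the vehicle control. Cell-cycle distribution was read by FACS as the percentage of cells in G0, G1, S and G2/M.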

[3] = test system: MCF7; assay: Induction of apoptosis in human MCF7 cells assessed as […] in PARP cleavage at 30 uM after 24 hrs by Western blot analysis; format: functional, cell-based
Procedure, shortened: (§3)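 MCF-7 breast carcinoma cells were exposed to 30 µM compound for 24 h, with CA-4 as positive control. Cell lysates were then immunoblotted with antibodies to procaspase-7 and cleavage-specific PARP, using β-actin as loading control.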

[4] = test system: MCF7; assay: Induction of apoptosis in human MCF7 cells assessed as decrease in procaspase 7 level at 30 uM after 24 hrs by Western blot analysis; format: functional, cell-based; procedure, shortened: as §3
[5] = test system: MCF7; assay: Cell cycle arrest in human MCF7 cells assessed as accumulation at S phase at 30 uM after 24 hrs by FACS analysis; format: functional; procedure, shortened: as §1
[6] = test system: MCF7; assay: Cell cycle arrest in human MCF7 cells assessed as accumulation at G2/M phase at 30 uM after 24 hrs by FACS analysis; format: functional; procedure, shortened: as §1
[7] = test system: MCF7; assay: Cell cycle arrest in human MCF7 cells assessed as accumulation at G1 phase at 10 uM after 24 hrs by FACS analysis; format: functional; procedure, shortened: as §2
[8] = test system: MCF7; assay: Cell cycle arrest in human MCF7 cells assessed as accumulation at G2/M phase at 10 uM after 24 hrs by FACS analysis; format: functional; procedure, shortened: as §2
[9] = test system: MCF7; assay: Cell cycle arrest in human MCF7 cells assessed as accumulation at G0 phase at 30 uM after 24 hrs by FACS analysis; format: functional; procedure, shortened: as §1
[10] = test system: MCF7; assay: Cell cycle arrest in human MCF7 cells assessed as accumulation at G0 phase at 10 uM after 24 hrs by FACS analysis; format: functional; procedure, shortened: as §2

`COc1ccc(/C=C\c2cc(OC)c(OC)c(OC)c2)cc1O` [COMBRETASTATIN A4] was tested, and the Activity [1] was 25.04%, the Activity [2] was 9.96% and the Activity [3] was “inactive”. The Activity [4] was “inactive”, the Activity [5] was 39.63% and the Activity [6] was 23.69%. It also gave an Activity [7] of 11.79%, an Activity [8] of 68.8% and an Activity [9] of 11.64%. It also gave an Activity [10] of 9.45%.
